Results from ChEMBL document CHEMBL4706499, “PTG-0861: A novel HDAC6-selective inhibitor as a therapeutic strategy in acute myeloid leukaemia” (Eur J Med Chem, 2020).
Activity calls are given as the source filed them. The rule behind the calls is not given here.

How the values were obtained:
[1] = AUC (infinity) in CD1 mouse at 20 mg/kg, ip measured after 24 hrs by LC/MS/MS method; format: ADME, organism-based; set-up: route intraperitoneal, dose 20 mg/kg, time 24 hrs; settings: in vivo
Histone deacetylase 1 = Histone deacetylase 1 (Homo sapiens, UniProt Q13547); assay: Inhibition of recombinant full length human HDAC1 expressed in SF9 baculovirus using FAM- labelled acetylated peptide as substrate measured by Electrophoretic mobility shift assay
Fibroblast [2] = assay: Cytotoxicity against pooled human fibroblasts measured after 72 hrs by spectrophotometer method; format: cell-based
MV4-11 [3] = assay: Induction of apoptosis in human MV4-11 cells assessed as late apoptotic cells at 1 microM measured after 18 hrs by Annexin V/Propidium iodide stain based Flow cytometry assay (reference value: 4.91%); format: functional
[4] = Intrinsic clearance in mouse hepatocytes assessed per 10^6 cells measured after 120 mins by LC/MS/MS method; format: ADME, cell-based, Hepatocyte; settings: read-out: CLH
MM1.S = assay: Cytotoxicity against human MM1.S cells measured after 72 hrs by spectrophotometer method; format: functional, cell-based
MV4-11 [5] = assay: Induction of apoptosis in human MV4-11 cells assessed as late apoptotic cells at 0.25 microM measured after 18 hrs by Annexin V/Propidium iodide stain based Flow cytometry assay (reference value: 4.91%); format: functional
MV4-11 [6] = assay: Induction of apoptosis in human MV4-11 cells assessed as late apoptotic cells at 2 microM measured after 18 hrs by Annexin V/Propidium iodide stain based Flow cytometry assay (reference value: 4.91%); format: functional
[7] = Half life in mouse hepatocytes measured after 120 mins by LC/MS/MS method; format: ADME, cell-based, Hepatocyte
[8] = Glutathione reactivity at pH 7.4 assessed as compound remaining measured after 30 mins by LC-MS/MS method; format: physicochemical; settings: glutathione solution, read-out: Stabilty
[9] = Selectivity ratio of IC50 for full length recombinant human HDAC3 to IC50 for full length recombinant human HDAC6
[10] = Glutathione reactivity at pH 7.4 assessed as compound remaining measured after 120 mins by LC-MS/MS method; format: physicochemical; settings: glutathione solution, read-out: Stabilty
MV4-11 [11] = assay: Induction of apoptosis in human MV4-11 cells assessed as early apoptotic cells at 0.25 microM measured after 18 hrs by Annexin V/Propidium iodide stain based Flow cytometry assay (reference value: 1.7%); format: functional
Histone deacetylase 4 = Histone deacetylase 4 (Homo sapiens, UniProt P56524); assay: Inhibition of recombinant full length human HDAC4 expressed in SF9 baculovirus using FAM- labelled acetylated peptide as substrate measured by Electrophoretic mobility shift assay
MV4-11 [12] = assay: Induction of apoptosis in human MV4-11 cells assessed as viable cells at 0.25 microM measured after 18 hrs by Annexin V/Propidium iodide stain based Flow cytometry assay (reference value: 53.27%); format: functional; settings: read-out: Activity
[13] = Cmax in CD1 mouse at 20 mg/kg, ip measured after 24 hrs by LC/MS/MS method; format: ADME, organism-based; set-up: route intraperitoneal, dose 20 mg/kg, time 24 hrs; settings: in vivo
RPMI-8226 = assay: Cytotoxicity against human RPMI-8226 cells measured after 72 hrs by spectrophotometer method; format: functional, cell-based; settings: RPMI-8226, 72 h
MV4-11 [14] = assay: Induction of apoptosis in human MV4-11 cells assessed as early apoptotic cells at 4 microM measured after 18 hrs by Annexin V/Propidium iodide stain based Flow cytometry assay (reference value: 1.7%); format: functional
MV4-11 [15] = assay: Induction of apoptosis in human MV4-11 cells assessed as late apoptotic cells at 0.5 microM measured after 18 hrs by Annexin V/Propidium iodide stain based Flow cytometry assay (reference value: 4.91%); format: functional
[16] = target: T1, Protein deacetylase HDAC6 (Homo sapiens) (UniProt Q9UBN7); assay: Inhibition of HDAC6 in human MV4-11 cells assessed as increase in acetylation of alpha tubulin at 0.5 uM measured after 6 hrs by Western blot assay relative to histone H3 acetylation; format: cell-based
T1 sequence (whole entry): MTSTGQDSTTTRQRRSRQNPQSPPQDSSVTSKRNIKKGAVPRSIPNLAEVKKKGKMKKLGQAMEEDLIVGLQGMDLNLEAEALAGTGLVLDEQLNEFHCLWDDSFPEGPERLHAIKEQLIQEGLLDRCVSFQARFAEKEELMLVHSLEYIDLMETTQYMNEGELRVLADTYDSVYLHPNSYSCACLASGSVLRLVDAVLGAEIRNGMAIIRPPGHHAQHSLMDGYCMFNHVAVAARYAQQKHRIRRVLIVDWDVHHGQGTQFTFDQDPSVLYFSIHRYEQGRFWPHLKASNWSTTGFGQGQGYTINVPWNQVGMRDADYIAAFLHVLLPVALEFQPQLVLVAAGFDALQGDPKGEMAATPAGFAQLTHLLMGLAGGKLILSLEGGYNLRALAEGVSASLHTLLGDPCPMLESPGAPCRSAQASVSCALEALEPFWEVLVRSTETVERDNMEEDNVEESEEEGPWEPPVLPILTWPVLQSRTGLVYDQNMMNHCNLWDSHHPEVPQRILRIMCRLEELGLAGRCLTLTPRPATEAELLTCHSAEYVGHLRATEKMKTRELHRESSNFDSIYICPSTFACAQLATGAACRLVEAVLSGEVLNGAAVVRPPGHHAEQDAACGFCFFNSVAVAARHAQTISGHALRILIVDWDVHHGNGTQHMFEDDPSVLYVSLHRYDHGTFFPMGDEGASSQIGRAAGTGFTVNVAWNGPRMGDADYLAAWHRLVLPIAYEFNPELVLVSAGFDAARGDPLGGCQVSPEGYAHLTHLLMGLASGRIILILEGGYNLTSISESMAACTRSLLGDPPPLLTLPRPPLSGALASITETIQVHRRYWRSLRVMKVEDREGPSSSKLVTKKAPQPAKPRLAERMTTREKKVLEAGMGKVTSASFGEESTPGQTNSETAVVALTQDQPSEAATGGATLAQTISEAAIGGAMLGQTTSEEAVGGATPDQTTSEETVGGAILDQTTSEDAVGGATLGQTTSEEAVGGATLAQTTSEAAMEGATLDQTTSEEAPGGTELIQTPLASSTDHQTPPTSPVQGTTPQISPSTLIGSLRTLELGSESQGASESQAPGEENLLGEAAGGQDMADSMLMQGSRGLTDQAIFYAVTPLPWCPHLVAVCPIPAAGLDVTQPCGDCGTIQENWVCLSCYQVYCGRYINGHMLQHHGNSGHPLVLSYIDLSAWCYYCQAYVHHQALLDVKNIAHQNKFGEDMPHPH
Outline: (§1)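 MV4-11 cells were exposed to a range of concentrations for 6 h. Protein extracts were run on SDS-PAGE and immunoblotted for acetylated α-tubulin, acetylated histone H3 and acetylated histone H4, with HSC70 as the loading reference. A representative blot of three independent experiments is shown.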

MV4-11 [17] = assay: Induction of apoptosis in human MV4-11 cells assessed as early apoptotic cells at 0.5 microM measured after 18 hrs by Annexin V/Propidium iodide stain based Flow cytometry assay (reference value: 1.7%); format: functional
Fibroblast [18] = assay: Cytotoxicity against human fibroblasts measured after 72 hrs by spectrophotometer method; format: cell-based
[19] = AUC (last) in CD1 mouse at 20 mg/kg, ip measured after 24 hrs by LC/MS/MS method; format: ADME, organism-based; set-up: route intraperitoneal, dose 20 mg/kg, time 24 hrs; settings: in vivo
[20] = target: T1, Protein deacetylase HDAC6 (Homo sapiens); assay: Inhibition of HDAC6 in human MV4-11 cells assessed as increase in acetylation of alpha tubulin at 0.5 uM measured after 6 hrs by Western blot assay relative to histone H4 acetylation; format: cell-based; outline: as §1

Sequence of Histone deacetylase 1 (Q13547 whole entry): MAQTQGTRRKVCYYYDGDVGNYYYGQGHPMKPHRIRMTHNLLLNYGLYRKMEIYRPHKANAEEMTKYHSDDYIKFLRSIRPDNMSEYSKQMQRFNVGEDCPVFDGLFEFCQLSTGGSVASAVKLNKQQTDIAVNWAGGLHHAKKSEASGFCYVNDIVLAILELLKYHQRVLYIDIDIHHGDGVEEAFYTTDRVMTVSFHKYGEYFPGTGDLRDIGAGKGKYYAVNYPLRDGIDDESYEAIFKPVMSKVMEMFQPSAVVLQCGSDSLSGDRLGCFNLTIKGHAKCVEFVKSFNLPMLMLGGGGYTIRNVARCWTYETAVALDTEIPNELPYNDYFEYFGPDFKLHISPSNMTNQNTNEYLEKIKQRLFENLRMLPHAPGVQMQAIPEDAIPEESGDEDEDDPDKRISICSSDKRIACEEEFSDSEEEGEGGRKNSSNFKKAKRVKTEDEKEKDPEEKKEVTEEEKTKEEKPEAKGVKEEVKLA
Sequence of Histone deacetylase 4 (P56524 whole entry): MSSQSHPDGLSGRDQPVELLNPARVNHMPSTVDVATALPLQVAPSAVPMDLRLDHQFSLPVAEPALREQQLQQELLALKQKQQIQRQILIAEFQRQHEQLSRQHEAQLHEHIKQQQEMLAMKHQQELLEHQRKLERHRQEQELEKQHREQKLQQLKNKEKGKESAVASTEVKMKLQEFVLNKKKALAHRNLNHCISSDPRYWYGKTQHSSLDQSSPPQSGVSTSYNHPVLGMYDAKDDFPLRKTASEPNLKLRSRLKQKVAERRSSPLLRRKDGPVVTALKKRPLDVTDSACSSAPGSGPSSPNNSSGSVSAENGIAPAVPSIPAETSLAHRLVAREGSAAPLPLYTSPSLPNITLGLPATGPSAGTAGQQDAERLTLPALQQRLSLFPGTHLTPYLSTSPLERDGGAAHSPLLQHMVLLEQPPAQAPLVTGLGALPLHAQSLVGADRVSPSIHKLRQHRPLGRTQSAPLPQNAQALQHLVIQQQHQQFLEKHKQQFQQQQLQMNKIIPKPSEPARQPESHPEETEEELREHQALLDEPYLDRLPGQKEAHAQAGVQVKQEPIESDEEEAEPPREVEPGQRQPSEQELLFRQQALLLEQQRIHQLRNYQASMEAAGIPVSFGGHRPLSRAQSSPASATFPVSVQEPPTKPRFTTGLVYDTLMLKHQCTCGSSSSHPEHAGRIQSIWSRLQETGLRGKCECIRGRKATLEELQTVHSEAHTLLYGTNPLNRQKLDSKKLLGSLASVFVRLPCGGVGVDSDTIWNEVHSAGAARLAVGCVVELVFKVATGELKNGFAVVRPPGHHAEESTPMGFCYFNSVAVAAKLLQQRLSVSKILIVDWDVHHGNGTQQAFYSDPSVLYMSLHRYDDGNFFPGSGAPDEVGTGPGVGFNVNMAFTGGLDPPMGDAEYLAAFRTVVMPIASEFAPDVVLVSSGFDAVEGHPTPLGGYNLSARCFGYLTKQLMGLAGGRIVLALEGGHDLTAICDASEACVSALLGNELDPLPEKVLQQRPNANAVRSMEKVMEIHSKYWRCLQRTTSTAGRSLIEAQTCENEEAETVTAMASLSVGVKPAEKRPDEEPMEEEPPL

O=C(NO)c1ccc(CNC(=O)c2c(F)c(F)c(F)c(F)c2F)cc1
AUC(0-inf) [1]: 219 ng·h/mL | IC50 (Histone deacetylase 1): > 1000 nM | IC50 (Fibroblast [2]): 14.6 µM | Activity (MV4-11 [3]): 11.15% | hepatocyte CLint [4]: 27.3 µL/min/1e6 cells | IC50 (MM1.S): 1900 nM | Activity (MV4-11 [5]): 5.13% | Activity (MV4-11 [6]): 15.93% | half-life [7]: 50.9 min | remaining at 0.5 h [8]: 96.4% | Ratio IC50 [9]: 36.3 | remaining at 2 h [10]: 97.1% | Activity (MV4-11 [11]): 1.69% | IC50 (Histone deacetylase 4): > 1000 nM | viability at 0.25 µM (MV4-11 [12]): 52.3% | Cmax [13]: 526 ng/mL | IC50 (RPMI-8226): 4.94 µM | Activity (MV4-11 [14]): 18% | Activity (MV4-11 [15]): 7.46% | inhibition [16]: Active | Activity (MV4-11 [17]): 2.87% | IC50 (Fibroblast [18]): 11.5 µM | AUC(0-t) at 24 h [19]: 190 ng·h/mL | inhibition [20]: Active
